Measurements taken from ChEMBL document CHEMBL1123848, “Role of the (acyloxy)methyl moiety in eliciting the adrenergic beta-blocking activity of 3-(acyloxy)propanolamines” (J Med Chem, 1987).

Tests used:
[1] = biological target: Beta-1 adrenergic receptor (Cavia porcellus) (UniProt B0FL73); experiment: (§1) Antagonist activity against beta-1 adrenergic receptor in isolated guinea pig atria; type: functional
In short: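 Atria from adult male guinea pigs (300–350 g), stabilized 45 min in Tyrode solution. Isoprenaline dose-effect curve by single doses, each run to maximal response. Antagonist added at increasing concentrations with 15 min contact per dose; solutions freshly prepared. Percent inhibition of the maximal agonist response measured; pA2 (50% reduction) and pA10 (90%) calculated by the Arunlakshana–Schild method.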

[2] = biological target: Beta-2 adrenergic receptor (Cavia porcellus) (UniProt Q8K4Z4); experiment: (§2) Antagonist activity against beta-2 adrenergic receptor in isolated guinea pig trachea; type: functional, tissue-based
Beta-2 adrenergic receptor (Cavia porcellus), sequence (Q8K4Z4 whole entry, looked up): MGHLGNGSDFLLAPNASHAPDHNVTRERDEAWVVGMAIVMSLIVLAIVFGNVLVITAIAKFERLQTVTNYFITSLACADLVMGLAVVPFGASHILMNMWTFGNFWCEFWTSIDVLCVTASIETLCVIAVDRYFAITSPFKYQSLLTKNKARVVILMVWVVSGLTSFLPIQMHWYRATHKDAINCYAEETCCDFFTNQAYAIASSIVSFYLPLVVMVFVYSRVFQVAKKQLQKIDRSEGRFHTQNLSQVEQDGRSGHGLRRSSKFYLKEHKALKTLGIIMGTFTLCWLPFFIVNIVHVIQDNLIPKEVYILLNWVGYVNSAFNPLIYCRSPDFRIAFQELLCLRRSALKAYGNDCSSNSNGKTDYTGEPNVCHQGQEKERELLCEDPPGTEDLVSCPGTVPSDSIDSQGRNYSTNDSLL

[3] = biological target: Beta-1 adrenergic receptor (Cavia porcellus, UniProt B0FL73); experiment: as §1; type: functional; settings: read-out: pA2 (converted)
Beta-1 adrenergic receptor, sequence (B0FL73 whole entry): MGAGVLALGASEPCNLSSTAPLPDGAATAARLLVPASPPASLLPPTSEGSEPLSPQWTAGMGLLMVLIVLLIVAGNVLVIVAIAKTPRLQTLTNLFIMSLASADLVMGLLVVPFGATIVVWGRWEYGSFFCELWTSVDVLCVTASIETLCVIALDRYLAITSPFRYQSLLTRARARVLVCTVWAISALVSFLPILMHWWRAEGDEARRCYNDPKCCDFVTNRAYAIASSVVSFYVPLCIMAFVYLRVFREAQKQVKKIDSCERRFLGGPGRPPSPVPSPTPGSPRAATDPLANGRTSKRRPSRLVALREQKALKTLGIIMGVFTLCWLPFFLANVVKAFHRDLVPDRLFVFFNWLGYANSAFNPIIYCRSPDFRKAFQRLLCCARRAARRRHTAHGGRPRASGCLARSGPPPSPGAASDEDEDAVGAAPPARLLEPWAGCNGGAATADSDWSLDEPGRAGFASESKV
In short: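 Atria from adult male guinea pigs (300–350 g), stabilized 45 min in Tyrode solution. Isoprenaline dose-effect curve by single doses, each run to maximal response. Antagonist added at increasing concentrations with 15 min contact per dose; solutions freshly prepared.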

[4] = biological target: Beta-2 adrenergic receptor (Cavia porcellus, UniProt Q8K4Z4); experiment: as §2; type: functional, tissue-based; settings: read-out: pA2 (converted)
Beta-2 adrenergic receptor, sequence (Q8K4Z4 whole entry): as the sequence (Q8K4Z4 whole entry, looked up) above

Beta-1 adrenergic receptor (Cavia porcellus), sequence (B0FL73 1-467): as the sequence (B0FL73 whole entry) above

| Structure (SMILES) | pA10 [1] | pA10 [2] | Kb [3] | Kb [4] |
| --- | --- | --- | --- | --- |
| CCC(=O)OCC(O)CNC(C)(C)C (stereo not given) | 3.74 | 3.79 | 28.2 µM | 26.3 µM |
| CC(C)NCC(O)COC(=O)c1cccs1 (stereo not given) | 5.11 | 5.54 | 1.58 µM | 0.468 µM |
| CC(C)C(=O)OCC(O)CNC(C)(C)C (stereo not given) | 4.1 | 3.94 | 11.5 µM | 28.8 µM |
| CC(C)(C)NCC(O)COC(=O)C1CCCCC1 (stereo not given) | 4.22 | 4.71 | 7.94 µM | 2.51 µM |
| CC(C)NCC(O)COC(=O)Cc1cccs1 (stereo not given) | 4.28 | 4.35 | 11 µM | 10 µM |
| COc1ccc(OC)c(C(O)C(C)NC(C)(C)C)c1 (stereo not given) | 3.98 | 5.96 |  |  |
| CC(C)NCC(O)COC(=O)c1ccc2c(c1)OCO2 (stereo not given) |  |  | 0.126 µM |  |
| CC(C)(C)NCC(O)COC(=O)c1cccs1 (stereo not given) | 5.42 | 6.82 | 0.457 µM | 0.0191 µM |
| CC(C)NCC(O)COC(=O)C1CCCCC1 (stereo not given) | 4.2 | 4.62 | 12.3 µM | 2.29 µM |
| CC(C)NCC(O)COC(=O)C(C)C (stereo not given) | 3.9 | 4.52 | 26.9 µM | 4.27 µM |
